Screens: PubChem, several laboratories
The entries come from a sample that favours hits as a whole.
HCT116 bCat-KO: beta-catenin-lacking colon tumor cell growth suppression; 140,000 tested, 1.5% active; HCT116 beta-catenin knockout viability, CellTiter-Glo, 60 h; hits give low values; viability, % at 10 µM; AID 818;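 active = viability at or under a set limit, the compound median less 4 SD, cut at about 6% in these data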
Fibroblast inh: blocks proliferation of human lung fibroblasts; LL 47 human lung fibroblast viability, ATP luminescence; hits give low values; AID 719; 85,000 tested, 1.1% active; viability, % at 10 µM;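 active = viability at or below 50% in the single dose screen; inactive = viability above 50%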;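 also: compound exposure lasted 72 h before the ATP readout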
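material = human LL 47 lung fibroblast cells | dosing = compounds added from tenfold dosing solution, 0.1% DMSO final | timing = overnight cell rest, 72 h compound treatment at 37 °C | measured by = CellTiter-Glo luminescence measuring cellular ATP | evaluation = % viability versus median cells-only luminescence | control set = cell-only wells, no compound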
HCT116 PTEN-null: growth suppressors of cells with PTEN tumor suppressor deletion | viability, % at 10 µM | HCT116 PTEN-null viability, CellTiter-Glo, 60 h; hits give low values | AID 827 | 140,000 tested, 1.2% active;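 active = viability at or below a set limit, 4 SD under the median of all tested compounds, cut at about 3.7% in these data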;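 also: PTEN knockout HCT116 line with beta catenin targeted HCT116 as companion control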
PTK2B oligo ant: blocks oligomerization of human Pyk2 in cells | Q293 cells, Pyk2 FERM NanoBiT luminescence; hits give low values | z-score (the deposit names both 25 µM and 10 µM) | 99,000 tested, 0.83% active;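 active = Z-score of -3 or lower, scaled per plate to the spread of control and sample wells; inactive = z-score above -3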;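 also: negative z-score means lost luminescence so less FERM oligomerization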
Target sequence (Q14289 whole entry, looked up): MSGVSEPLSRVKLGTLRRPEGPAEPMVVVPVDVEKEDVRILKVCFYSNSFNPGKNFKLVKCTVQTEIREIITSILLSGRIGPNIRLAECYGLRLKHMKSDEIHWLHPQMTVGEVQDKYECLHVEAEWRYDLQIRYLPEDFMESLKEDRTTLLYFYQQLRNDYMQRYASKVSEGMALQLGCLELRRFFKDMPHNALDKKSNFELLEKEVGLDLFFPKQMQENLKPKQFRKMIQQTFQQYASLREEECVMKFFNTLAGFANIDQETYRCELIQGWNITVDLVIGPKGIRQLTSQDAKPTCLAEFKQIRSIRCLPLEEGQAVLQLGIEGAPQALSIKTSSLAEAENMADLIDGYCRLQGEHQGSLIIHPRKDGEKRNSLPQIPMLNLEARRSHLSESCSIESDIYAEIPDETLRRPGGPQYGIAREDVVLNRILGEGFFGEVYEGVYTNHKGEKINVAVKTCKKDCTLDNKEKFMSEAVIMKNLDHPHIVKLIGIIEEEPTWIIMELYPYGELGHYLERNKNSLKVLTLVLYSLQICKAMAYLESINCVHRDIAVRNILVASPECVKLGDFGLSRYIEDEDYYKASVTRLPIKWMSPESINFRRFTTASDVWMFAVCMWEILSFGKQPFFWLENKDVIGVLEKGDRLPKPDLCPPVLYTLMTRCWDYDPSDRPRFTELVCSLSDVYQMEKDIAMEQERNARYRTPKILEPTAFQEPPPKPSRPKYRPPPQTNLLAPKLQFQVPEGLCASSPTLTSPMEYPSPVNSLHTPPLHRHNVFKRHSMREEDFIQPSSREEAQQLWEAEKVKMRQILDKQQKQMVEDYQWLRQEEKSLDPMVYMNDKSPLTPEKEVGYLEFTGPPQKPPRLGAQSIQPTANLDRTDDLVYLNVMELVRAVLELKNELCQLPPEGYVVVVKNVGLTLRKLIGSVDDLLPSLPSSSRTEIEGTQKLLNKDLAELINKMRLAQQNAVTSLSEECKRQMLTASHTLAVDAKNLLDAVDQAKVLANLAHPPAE
HUVEC inhibit: human endothelial cell proliferation inhibition | viability, % at 10 µM (by protocol) | HUVEC proliferation, CellTiter-Glo luminescence, 72 h; hits give low values | 86,000 tested, 1.1% active;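 active = viability at or below 30%; inactive = viability above 30%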
H69AR growth 86K: growth inhibitors of human H69AR lung tumor cells; viability, % at 10 µM; AID 598; H69AR lung tumor viability, ATP luminescence, 72 h; hits give low values; 85,000 tested, 6% active;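 active = viability at or below 40%; inactive = viability above 40%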;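 also: multidrug resistant small cell line overexpressing MRP-1 efflux transporter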
Hits are given with their value; n = inactive; x = no result given.

SMILES	HCT116 bCat-KO	Fibroblast inh	HCT116 PTEN-null	PTK2B oligo ant	HUVEC inhibit	H69AR growth 86K
CS(=O)(=O)N1N=C(c2ccco2)CC1c1ccc(Cl)cc1 (stereo not given)	n	x	n	x	x	x
N/C(=N\c1nc2ccccc2o1)NC(=O)c1ccccc1F	n	n	n	n	n	n
N=c1c2c(-c3ccccc3)c(-c3ccccc3)n(Cc3ccccc3)c2ncn1CCO	1.2	22	1.6	n	3.3	1.9
CCCN1Cc2cccc(C(=O)Nc3ccc(N4CCN(CC)CC4)cc3)c2C1=O	x	n	x	x	n	22
O=C(Cc1cccs1)N(Cc1ccco1)C1(C(=O)NC2CCCCC2)CCCCC1	n	x	n	-4.2	x	x
NC(=O)c1c(NC(=O)c2ccco2)sc2c1CCC2	n	n	n	n	n	n
CC(C)C(=O)N(c1cc2sc(=O)oc2c2ccccc12)S(=O)(=O)c1cccs1	n	n	n	n	n	22
Cc1ccc(S(=O)(=O)Cc2ccc(C(=O)N3CCCC3)o2)cc1	n	n	n	x	n	n
CCOC(=O)N1CCN(c2c(F)cc3[nH]c(=S)[nH]c3c2Br)CC1	n	n	n	n	n	8.9
NC(=O)C1CCN(C2CC(=O)N(c3ccc(F)c(Cl)c3)C2=O)CC1 (stereo not given)	n	n	n	n	n	n
O=C(Nc1ccccc1)c1ccc(NCCN2CCOCC2)c(S(=O)(=O)N2CCOCC2)c1	n	n	n	n	n	n
O=S(=O)(Nc1nc2ccccc2nc1NCc1ccco1)c1ccccc1	n	n	n	n	n	n
O=C(CN(C(=O)Cn1nnc(-c2cccs2)n1)c1ccc2c(c1)OCCO2)NCc1ccccc1	n	n	n	-3	n	n
O=C(Nc1c(-c2ccccc2)nc2sccn12)c1ccccc1	n	n	n	n	n	n
Cc1cccc(-n2nc3c(c2NC(=O)CCC2CCCCC2)CS(=O)C3)c1C (stereo not given)	n	n	n	x	n	n
COc1cc([C@@H]2c3cc4c(cc3[C@H](O)[C@H]3COC(=O)[C@H]23)OCO4)cc(OC)c1OC	n	n	n	x	n	36
COc1ccc(C2=[N+](C)CCn3cccc32)c(OC)c1	n	x	n	x	x	x
N#Cc1c(NC(=O)Cn2c(=O)oc3ccccc32)oc(-c2ccccc2)c1-c1ccccc1	n	n	n	-3.8	n	n
CCN1CCN(c2cc3c(nn2)Oc2ccccc2N3C)CC1	n	x	n	x	x	x
CCCCNC(=O)c1c(O)c2cccc3c2n(c1=O)CCC3	n	n	n	n	n	n
Cc1c(Cl)cnc(NC(=O)CSc2nnc3ccccn23)c1Cl	n	x	n	n	x	x
Cc1cc(C)nc(NC(=O)c2cc([N+](=O)[O-])cc([N+](=O)[O-])c2)n1	n	x	n	x	x	x
COc1cccc2[nH]c3c(N4CCCCC4)ncnc3c12	n	n	n	n	n	n
O=C(/C=C/c1cccc(Cl)c1)c1nc2ccccc2[nH]1	0.7	x	1.0	n	x	x
O=C(/C=C/c1cc([N+](=O)[O-])ccc1OC(F)F)Nc1cccc(OC(F)F)c1	n	x	n	x	x	x
SMILES	HCT116 bCat-KO	Fibroblast inh	HCT116 PTEN-null	PTK2B oligo ant	HUVEC inhibit	H69AR growth 86K
CC(C)(C)C(=O)NC1(C(F)(F)F)C(=O)Nc2c1c(=O)[nH]c(=O)n2Cc1ccco1 (stereo not given)	n	n	n	n	n	n
CCCc1cc(=O)oc2cc(OCC(=O)OC)cc(OCC(=O)OC)c12	n	n	n	x	n	n
Cc1c(C(=O)NC2CCCc3ccccc32)oc2ccc(S(=O)(=O)N3CCCC3)cc12 (stereo not given)	n	n	n	n	n	35
COc1ccc(CCNC(=O)c2ccc3nc(-c4ccco4)c(-c4ccco4)nc3c2)cc1OC	n	n	n	n	n	17.9
OC1(Cc2ccn[nH]2)CCCCC1	n	n	n	x	28	n
C=CCSC(=S)NC1CCS(=O)(=O)C1 (stereo not given)	n	x	n	x	x	x
C=CCOc1c(OC)cc(Cl)cc1C1NC(=O)NC(C)=C1C(C)=O (stereo not given)	n	n	n	n	n	n
CN1CCN(C2=Cc3ccccc3Sc3cc(F)c(Cl)cc32)CC1	n	n	n	n	8.8	0.0
COc1cccc(-c2nnc3sc(-c4cccs4)nn23)c1	n	n	n	n	n	n
Nc1c(S(=O)(=O)c2cccs2)c2nc3ccccc3nc2n1CCc1ccccc1	n	x	n	x	x	x
Cc1ccc(/C=N/Nc2ccnc3cc(Cl)ccc23)c(C)c1	1.3	x	1.6	x	x	x
N#CC(c1cccc(Cl)c1)c1ccc2c(C(F)(F)F)cc(C(F)(F)F)nc2n1 (stereo not given)	0.8	20	1.0	n	14	4.3
C1CCN(c2c3c(nc4nnnn24)CCCC3)CC1	n	n	n	n	n	n
O=C(CSc1nnc2scc(-c3ccccc3)n12)Nc1nsc(-c2ccccc2)n1	n	n	n	n	n	38.4
Cc1ccc(C)c(S(=O)(=O)NCc2ccc(C(=O)N3CCC(Cc4ccccc4)CC3)cc2)c1	n	n	n	n	n	36
c1ccc(-c2c(-c3ccccc3)n(Cc3ccco3)c3ncnc(NCCCn4ccnc4)c23)cc1	n	n	n	n	n	9.1
COc1ccc(Oc2ccc(/C=C/C(=O)c3cccc(OC)c3)cc2[N+](=O)[O-])cc1	2.0	x	1.9	x	x	x
N=c1c(C(=O)NCc2ccccc2)cc2c(=O)n3ccccc3nc2n1Cc1ccco1	n	n	n	n	n	39
CN(C)c1ccc2c(c1)OC(N)=C(C#N)C2c1cccc(F)c1 (stereo not given)	n	n	n	-3.1	n	25
Cn1c(=O)cc(OCC(=O)NCCCN2CCN(c3cccc(Cl)c3)CC2)c2ccccc21	n	n	n	x	n	n
COc1ccc(C2=NOC(C(=O)NCc3ccc(F)cc3)C2)cc1OC (stereo not given)	n	45.8	n	n	n	28.0
CCOC(=O)Cc1c(C)nc2c(-c3ccc(Cl)cc3)c(C)[nH]n2c1=O	n	n	n	n	n	39
O=c1cc(CN2CCN(c3ccccc3F)CC2)c2cc(O)c(-c3ccccc3)cc2o1	n	x	n	x	x	x
O=[N+]([O-])c1ccc2nc(-c3ccccc3)[nH]c2c1	n	x	n	x	x	x
c1ccc(CCNc2ncnc3scc(C4COc5ccccc5O4)c23)cc1 (stereo not given)	n	n	n	n	n	28
SMILES	HCT116 bCat-KO	Fibroblast inh	HCT116 PTEN-null	PTK2B oligo ant	HUVEC inhibit	H69AR growth 86K
Cc1cc2oc(=O)cc(CN3CCN(S(=O)(=O)c4cccs4)CC3)c2cc1C	n	x	n	x	x	x
O=C(Nc1cccc(Cl)c1)Nc1nnc(CSCCOc2ccc(Cl)cc2)s1	4.2	x	n	x	x	x
CCn1ncc(C2=NOC(C(=O)NCC(C)C)C2)c1C (stereo not given)	n	n	n	n	n	n
Oc1ccc(/C=N/n2c(-c3ccco3)csc2=Nc2cccnc2)c(O)c1	n	x	n	x	x	x
O=C(/C=C/c1c[nH]c2ccccc12)c1ccccc1	n	x	n	x	x	x
CC(C)(C)c1nnc2sc(SCCN3C(=O)c4ccccc4C3=O)nn2c1=O	n	n	n	n	n	n
COC(=O)c1cccnc1NC(=S)NNC(=O)c1ccccc1	n	n	n	n	n	n
COc1ccc(COc2ccccc2C(=O)NCc2ccccc2)cc1F	n	x	n	x	x	x
O=C(NCCO)C(c1ccccc1)c1ccccc1	n	x	n	n	n	36
